ChEMBL document CHEMBL1149343, “Discovery of antiglioma activity of biaryl 1,2,3,4-tetrahydroisoquinoline derivatives and conformationally flexible analogues” (J Med Chem, 2006)

How the values were obtained:
C6 = experiment: Cytotoxicity against rat C6 glioma cell line; format: functional, cell-based
How it was run: (§1)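 Cells were maintained in 10% FCS BME (Basal Media Eagle). Compound exposure was in 2% FCS BME for 96 h at 37 °C in humidified 5% CO2. IC50 values came from dose-response experiments over a 4-day incubation.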

Astrocyte = experiment: Cytotoxicity against rat astrocytes; format: functional, cell-based; how it was run: as §1
T98G = experiment: Cytotoxicity against human T98G cell line; format: functional, cell-based
A549 = experiment: Cytotoxicity against human A549 cell line; format: functional, cell-based
MCF7 = experiment: Cytotoxicity against human MCF7 cell line; format: functional, cell-based
LNCaP = experiment: Cytotoxicity against human LNCaP cell line; format: functional, cell-based
HeLa = experiment: Cytotoxicity against human HeLa cell line; format: functional, cell-based
U-87 MG = experiment: Cytotoxicity against human U87 cell line; format: functional, cell-based, U-87MG ATCC

| Structure (SMILES) | IC50 (C6) [µM] | IC50 (Astrocyte) [µM] | further results |
| --- | --- | --- | --- |
| Nc1ccc(CC2NCCc3cc(O)c(O)cc32)cc1 (centres undefined) | > 50 |  |  |
| COc1cc2c(cc1OC)CN(CCc1ccc(-c3ccccc3)cc1)CC2 | 9.3 | 15.5 |  |
| COc1cc2c(cc1OC)C(Cc1ccc(-c3ccccc3)cc1)NCC2 (centres undefined) | 4.1 | 83.8 |  |
| O=C(c1ccccc1)c1ccc(CC2NCCc3cc(O)c(O)cc32)cc1 (centres undefined) | 9.4 | 21 |  |
| Oc1ccc(CCNCCc2ccc(-c3ccccc3)cc2)cc1O | 8.6 | > 100 |  |
| C=C1C(OC(=O)N(C)C)=C(c2ccc(C)cc2)Oc2cc(Cl)ccc2N1C | 37.5 |  |  |
| COc1cc2c(cc1OC)C(Cc1ccc(C(=O)c3ccccc3)cc1)NCC2 (centres undefined) | 40 | 40 |  |
| CN1CCc2cc(O)c(O)cc2C1Cc1ccc(-c2ccccc2)cc1 (centres undefined) | 8 | 15 |  |
| COc1cc(C(O)C2CNCCc3cc(O)c(O)cc32)cc(OC)c1OC (centres undefined) | > 50 |  |  |
| COc1ccc(CCN(C)CCc2ccc(-c3ccccc3)cc2)cc1OC | 12.5 | 39 |  |
| Oc1cc2c(cc1O)C(Cc1ccc(-c3ccccc3)cc1)NCC2 (centres undefined) | 2.6 | 29 | IC50 (T98G): 10.2 µM; IC50 (A549): 10.2 µM; IC50 (MCF7): 3.8 µM; IC50 (LNCaP): 10.7 µM; IC50 (HeLa): 3 µM; IC50 (U-87 MG): 25.9 µM |
| O=NN(CCCl)C(=O)NCCCl [CARMUSTINE] | 9.3 | 156 |  |
| O=c1[nH]cc(F)c(=O)[nH]1 [FLUOROURACIL] | 6.1 | > 100 |  |
| N[C@@H](Cc1ccc(N(CCCl)CCCl)cc1)C(=O)O [MELPHALAN] | 12.6 | 34 |  |
| CCC(C)N(C)C(=O)c1cc2ccccc2c(-c2ccccc2Cl)n1 (centres undefined) [PK-11195] | 73 |  |  |
| CN1C(=O)CN=C(c2ccc(Cl)cc2)c2cc(Cl)ccc21 [RO-54864] | 95 |  |  |
| COc1cc(C[C@@H]2NCCc3cc(O)c(O)cc32)cc(OC)c1OC [TRETOQUINOL] | > 50 |  |  |
